This passage reports IC50 and inhibition results from ChEMBL document CHEMBL4251654, “Structure-based design of human immuno- and constitutive proteasomes inhibitors” (Eur J Med Chem, 2018).

In general, IC50 refers to the midpoint of a concentration-inhibition curve. A word on the inhibition: it is the change of the read-out against control, counted positive when it falls.

Molecules are shown by their SMILES.

Proteasome Macropain subunit (Homo sapiens), sequence (P49721 whole entry): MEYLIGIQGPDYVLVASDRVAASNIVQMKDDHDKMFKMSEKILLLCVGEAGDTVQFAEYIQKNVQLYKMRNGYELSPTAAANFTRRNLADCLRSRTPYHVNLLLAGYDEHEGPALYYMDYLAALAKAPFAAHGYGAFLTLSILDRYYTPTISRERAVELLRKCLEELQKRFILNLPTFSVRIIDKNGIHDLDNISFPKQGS

The first test deals with T1, Proteasome subunit beta type-9 (Homo sapiens, UniProt P28065).
T1 sequence (P28065 whole entry): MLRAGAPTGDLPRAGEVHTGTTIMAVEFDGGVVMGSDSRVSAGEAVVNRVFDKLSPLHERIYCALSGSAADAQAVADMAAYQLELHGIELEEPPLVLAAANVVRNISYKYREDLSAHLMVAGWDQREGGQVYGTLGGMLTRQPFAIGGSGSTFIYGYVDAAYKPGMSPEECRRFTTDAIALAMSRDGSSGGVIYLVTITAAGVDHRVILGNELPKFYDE
In words: Inhibition of human 20S immunoproteasome beta-1 using Ac-PAL-AMC as substrate incubated for 15 mins measured for 45 mins by fluorescence assay. In a few lines: (§1)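 Human 20S immunoproteasome (0.3 nM) was given 15 min with compound (0.001-50 μM) in pH 8 buffer of 20 mM Tris-HCl, 10% glycerol, 0.01% SDS, 2% DMSO. Ac-PAL-AMC at 50 μM was the substrate. Fluorescence (ex 360/em 460 nm) was followed 45 min at 37 °C relative to control.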
For the compound `CC(C)(C)OC(=O)N[C@@H](Cc1ccc(OCc2ccccc2)cc1)C(=O)NCC(=O)N[C@@H](C[C@]1(O)C(=O)Nc2ccccc21)C(=O)NCc1ccccc1`, the IC50 was determined as 12.6 µM.

In the case of `C[C@H](NC(=O)[C@H](Cc1ccc(OCc2ccccc2)cc1)NC(=O)OC(C)(C)C)C(=O)N[C@@H](C[C@]1(O)C(=O)Nc2ccccc21)C(=O)NCc1cccc2ccccc12`, the IC50 was 2.77 µM.

In the next test the target is T2, Proteasome subunit beta type-8 (Homo sapiens) (UniProt P28062).
T2 sequence (whole entry): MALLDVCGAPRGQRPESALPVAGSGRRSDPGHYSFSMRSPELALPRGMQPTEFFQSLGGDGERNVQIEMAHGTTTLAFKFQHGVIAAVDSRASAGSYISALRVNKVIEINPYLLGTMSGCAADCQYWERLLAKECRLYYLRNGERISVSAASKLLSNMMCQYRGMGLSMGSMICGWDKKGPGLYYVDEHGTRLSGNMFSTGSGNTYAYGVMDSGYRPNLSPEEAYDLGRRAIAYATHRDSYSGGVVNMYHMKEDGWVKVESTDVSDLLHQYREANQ
In words: Inhibition of human 20S immunoproteasome beta-5 at 50 uM using Suc-LLVY-AMC as substrate incubated for 15 mins measured for 45 mins by fluorescence assay relative to control. In a few lines: (§2)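 Human 20S cCP or iCP (0.3 nM) was exposed to compound (0.001-50 μM) for 15 min in pH 8 buffer of 20 mM Tris-HCl, 10% glycerol, 0.01% SDS, 2% DMSO. Suc-LLVY-AMC at 20 μM followed. Fluorescence (ex 360/em 460 nm) was read 45 min at 37 °C versus untreated enzyme.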
The compound `CC(C)(C)OC(=O)N[C@@H](Cc1ccc(OCc2ccccc2)cc1)C(=O)NCC(=O)N[C@@H](C[C@]1(O)C(=O)Nc2ccccc21)C(=O)NCc1ccccc1` had an inhibition of more than 85%.

For `C[C@H](NC(=O)[C@H](Cc1ccc(OCc2ccccc2)cc1)NC(=O)OC(C)(C)C)C(=O)N[C@@H](C[C@]1(O)C(=O)Nc2ccccc21)C(=O)NCc1cccc2ccccc12`, the inhibition was more than 85%.

The target in another test is T3, Proteasome Macropain subunit MB1 (Homo sapiens, UniProt P28074).
T3 sequence (P28074 whole entry): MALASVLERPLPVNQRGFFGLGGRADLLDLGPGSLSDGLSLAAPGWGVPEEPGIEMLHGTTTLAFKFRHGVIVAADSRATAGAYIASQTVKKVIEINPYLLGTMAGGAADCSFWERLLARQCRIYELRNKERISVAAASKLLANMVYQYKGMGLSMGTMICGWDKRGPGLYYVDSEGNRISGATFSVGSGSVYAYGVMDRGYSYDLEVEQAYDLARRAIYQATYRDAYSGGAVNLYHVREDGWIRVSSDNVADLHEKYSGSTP
In words: Inhibition of human 20S constitutive proteasome beta-5 using Suc-LLVY-AMC as substrate incubated for 15 mins measured for 45 mins by fluorescence assay. The essentials: as §2
`CC(C)(C)OC(=O)N[C@@H](Cc1ccc(OCc2ccccc2)cc1)C(=O)NCC(=O)N[C@@H](C[C@]1(O)C(=O)Nc2ccccc21)C(=O)NCc1ccccc1` came in with an IC50 of 6.2 µM.

As to `C[C@H](NC(=O)[C@H](Cc1ccc(OCc2ccccc2)cc1)NC(=O)OC(C)(C)C)C(=O)N[C@@H](C[C@]1(O)C(=O)Nc2ccccc21)C(=O)NCc1cccc2ccccc12`, the IC50 was 1.4 µM.

The target in another test is T4, Proteasome subunit beta type-9 (Homo sapiens) (UniProt P28065).
T4 sequence (whole entry): T1 sequence (P28065 whole entry)
In words: Inhibition of human 20S immunoproteasome beta-1 at 50 uM using Ac-PAL-AMC as substrate incubated for 15 mins measured for 45 mins by fluorescence assay relative to control. In a few lines: as §1
In turn, `CC(C)(C)OC(=O)N[C@@H](Cc1ccc(OCc2ccccc2)cc1)C(=O)NCC(=O)N[C@@H](C[C@]1(O)C(=O)Nc2ccccc21)C(=O)NCc1ccccc1` returned an inhibition of more than 85%.

Compound `C[C@H](NC(=O)[C@H](Cc1ccc(OCc2ccccc2)cc1)NC(=O)OC(C)(C)C)C(=O)N[C@@H](C[C@]1(O)C(=O)Nc2ccccc21)C(=O)NCc1cccc2ccccc12` yielded an inhibition of more than 85%.

The next test deals with T5, Proteasome component C5 (Homo sapiens) (UniProt P20618).
T5 sequence (whole entry): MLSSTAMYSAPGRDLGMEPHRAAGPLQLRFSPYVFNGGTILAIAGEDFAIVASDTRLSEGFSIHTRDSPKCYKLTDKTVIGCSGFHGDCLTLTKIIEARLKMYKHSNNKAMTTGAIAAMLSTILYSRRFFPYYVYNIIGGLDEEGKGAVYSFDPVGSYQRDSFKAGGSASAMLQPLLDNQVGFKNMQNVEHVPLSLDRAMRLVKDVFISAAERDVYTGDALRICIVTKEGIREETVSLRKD
In words: Inhibition of human 20S constitutive proteasome beta-1 at 50 uM using Z-LLE-betaNA as substrate incubated for 15 mins measured for 45 mins by fluorescence assay relative to control. In a few lines:
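Human 20S constitutive proteasome, 0.3 nM, was preincubated 15 min with compound (0.001-50 μM) in pH 8 Tris-HCl 20 mM, 10% glycerol, 0.01% SDS, 2% DMSO. Z-LLE-βNA at 50 μM was added. βNA fluorescence (ex 340/em 404 nm) was monitored 45 min at 37 °C against an untreated control.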
In turn, `CC(C)(C)OC(=O)N[C@@H](Cc1ccc(OCc2ccccc2)cc1)C(=O)NCC(=O)N[C@@H](C[C@]1(O)C(=O)Nc2ccccc21)C(=O)NCc1ccccc1` returned an inhibition of more than 85%.

Turning to `C[C@H](NC(=O)[C@H](Cc1ccc(OCc2ccccc2)cc1)NC(=O)OC(C)(C)C)C(=O)N[C@@H](C[C@]1(O)C(=O)Nc2ccccc21)C(=O)NCc1cccc2ccccc12`, the inhibition was more than 85%.

Another test concerns the target T6, Proteasome subunit beta type-10 (Homo sapiens, UniProt P40306).
T6 sequence (P40306 whole entry): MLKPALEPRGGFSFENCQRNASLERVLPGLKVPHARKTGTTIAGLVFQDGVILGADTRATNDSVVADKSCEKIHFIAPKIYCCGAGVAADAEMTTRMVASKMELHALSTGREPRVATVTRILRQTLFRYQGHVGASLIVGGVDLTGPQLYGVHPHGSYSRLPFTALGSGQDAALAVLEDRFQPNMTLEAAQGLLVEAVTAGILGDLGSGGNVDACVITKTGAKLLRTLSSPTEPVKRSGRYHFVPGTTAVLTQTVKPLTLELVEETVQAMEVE
In words: Inhibition of human 20S immunoproteasome beta-2 using BocLRR-AMC as substrate incubated for 15 mins measured for 45 mins by fluorescence assay.
In turn, `CC(C)(C)OC(=O)N[C@@H](Cc1ccc(OCc2ccccc2)cc1)C(=O)NCC(=O)N[C@@H](C[C@]1(O)C(=O)Nc2ccccc21)C(=O)NCc1ccccc1` came in with an IC50 of 8.9 µM. In other words, the single-digit micromolar range.

As for `C[C@H](NC(=O)[C@H](Cc1ccc(OCc2ccccc2)cc1)NC(=O)OC(C)(C)C)C(=O)N[C@@H](C[C@]1(O)C(=O)Nc2ccccc21)C(=O)NCc1cccc2ccccc12`, the IC50 was 2.7 µM.

The target in the next test is Proteasome Macropain subunit (Homo sapiens) (UniProt P49721). In words: Inhibition of human 20S constitutive proteasome beta-2 at 50 uM using BocLRR-AMC as substrate incubated for 15 mins measured for 45 mins by fluorescence assay relative to control. The essentials:
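Purified human 20S proteasome (cCP or iCP), 0.3 nM, preincubated 15 min with compound (0.001-50 μM) in pH 8 buffer of 20 mM Tris-HCl, 10% glycerol, 0.005% Triton X-100, 2% DMSO. Then Boc-LRR-AMC at 50 μM was added. AMC fluorescence (ex 360/em 460 nm) was followed 45 min at 37 °C. Activity is relative to an untreated control.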
On to `CC(C)(C)OC(=O)N[C@@H](Cc1ccc(OCc2ccccc2)cc1)C(=O)NCC(=O)N[C@@H](C[C@]1(O)C(=O)Nc2ccccc21)C(=O)NCc1ccccc1`, for which the inhibition is more than 85%.

For `C[C@H](NC(=O)[C@H](Cc1ccc(OCc2ccccc2)cc1)NC(=O)OC(C)(C)C)C(=O)N[C@@H](C[C@]1(O)C(=O)Nc2ccccc21)C(=O)NCc1cccc2ccccc12`, the inhibition was more than 85%.

In the next test the target is T7, Proteasome subunit beta type-8 (Homo sapiens, UniProt P28062).
T7 sequence (P28062 whole entry): T2 sequence (whole entry)
In words: Inhibition of human 20S immunoproteasome beta-5 using Suc-LLVY-AMC as substrate incubated for 15 mins measured for 45 mins by fluorescence assay. The essentials:
as §2
Regarding `CC(C)(C)OC(=O)N[C@@H](Cc1ccc(OCc2ccccc2)cc1)C(=O)NCC(=O)N[C@@H](C[C@]1(O)C(=O)Nc2ccccc21)C(=O)NCc1ccccc1`, the IC50 was determined as 7.8 µM.

In turn, `C[C@H](NC(=O)[C@H](Cc1ccc(OCc2ccccc2)cc1)NC(=O)OC(C)(C)C)C(=O)N[C@@H](C[C@]1(O)C(=O)Nc2ccccc21)C(=O)NCc1cccc2ccccc12` came in with an IC50 of 1.9 µM.

The target in another test is T8, Proteasome subunit beta type-10 (Homo sapiens) (UniProt P40306).
T8 sequence (whole entry): T6 sequence (P40306 whole entry)
In words: Inhibition of human 20S immunoproteasome beta-2 at 50 uM using BocLRR-AMC as substrate incubated for 15 mins measured for 45 mins by fluorescence assay relative to control.
The compound `CC(C)(C)OC(=O)N[C@@H](Cc1ccc(OCc2ccccc2)cc1)C(=O)NCC(=O)N[C@@H](C[C@]1(O)C(=O)Nc2ccccc21)C(=O)NCc1ccccc1` showed an inhibition of more than 85%.

`C[C@H](NC(=O)[C@H](Cc1ccc(OCc2ccccc2)cc1)NC(=O)OC(C)(C)C)C(=O)N[C@@H](C[C@]1(O)C(=O)Nc2ccccc21)C(=O)NCc1cccc2ccccc12` had an inhibition of more than 85%.

Another test deals with T9, Proteasome Macropain subunit MB1 (Homo sapiens) (UniProt P28074).
T9 sequence (whole entry): T3 sequence (P28074 whole entry)
In words: Inhibition of human 20S constitutive proteasome beta-5 at 50 uM using Suc-LLVY-AMC as substrate incubated for 15 mins measured for 45 mins by fluorescence assay relative to control. The essentials:
as §2
The compound `CC(C)(C)OC(=O)N[C@@H](Cc1ccc(OCc2ccccc2)cc1)C(=O)NCC(=O)N[C@@H](C[C@]1(O)C(=O)Nc2ccccc21)C(=O)NCc1ccccc1` registered an inhibition of more than 85%.

Compound `C[C@H](NC(=O)[C@H](Cc1ccc(OCc2ccccc2)cc1)NC(=O)OC(C)(C)C)C(=O)N[C@@H](C[C@]1(O)C(=O)Nc2ccccc21)C(=O)NCc1cccc2ccccc12` displayed an inhibition of more than 85%.
